The values that follow come from publication PMC3865530 (Current pharmaceutical design, 2012).

What all share (format): binding
The subject of assay [1] is Tel24 human telomeric quadruplex DNA. Description: UV-thermal melting with telomeric quadruplex DNA. The note with it: ligand:DNA ratio 4:1; 80 mM KCl; Tm of free Tel24 67 °C.
The subject of assay [2] is AATT duplex sequence. Description: UV-thermal melting with AT-rich hairpin duplex DNA. The note with it: ligand:DNA ratio 2:1; 80 mM KCl; Tm of free AATT 69 °C.
Assay [3] has as its system (CG)4 duplex sequence. Description: UV-thermal melting with GC-rich hairpin duplex DNA. The conditions noted are these: ligand:DNA ratio 2:1; 80 mM KCl; Tm of free (CG)4 63 °C. A digest of the protocol:
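Duplex melted in 10 mM K₂HPO₄, 80 mM KCl, 3 mM EDTA, pH 7.3, at 2–3 µM single-strand, in 1 cm quartz cuvettes. Ligand was titrated from stock to compound:DNA ratios up to 4:1. Absorbance at 260 nm was followed while heating at 0.5 °C/min. ΔTm was taken at 2:1, reproducible within ±1 °C.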

Regarding `Cn1cc(NC(=O)c2cc(NC(=O)c3cc(NC=O)cn3C)cn2C)cc1C(=O)NCCC(=N)N` [Distamycin], in assay [1], the “∆Tm of Tel24 quadruplex” value was “did not show any significant increase”. Moreover, in assay [2], the “∆Tm of AATT duplex” value is given as “strong binder”.

For `COS(=O)(=O)[O-].Cc1cc2c3c([n+](C)c4ccc(F)cc4c3c1)-c1cc(F)ccc1N2C` [RHPS4, 3,11-difluoro-6,8,13-trimethyl-8H-quino[4,3,2-kl] acridinium methosulfate], the “∆Tm of Tel24 quadruplex” value in assay [1] is listed as “very similar melting values as DB832”. In addition, in assay [2], the “∆Tm of AATT duplex” value was “very little affinity”. Moreover, the “∆Tm of (CG)4 duplex” value in assay [3] is “very little affinity”.
